Among the data in ChEMBL document CHEMBL3414565, “Discovery of novel AHLs as potent antiproliferative agents” (Eur J Med Chem, 2015) are IC50 values, retold here.

The term pIC50 denotes −log10 of the IC50, conventionally taken in molar units. A higher pIC50 goes with a small IC50.

Assay type in all cases: functional, cell-based
One assay relates to SMMC-7721. Nature of the assay: Cytotoxicity against human SMMC7721 cells after 72 hrs by MTT assay. The conditions noted are these: SMMC-7721, 72 h. A digest of the protocol:
(§1)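 Cells were grown in RPMI1640 and seeded at 5 × 10^3 cells/well, then left 24 h at 37 °C. Medium was replaced with fresh medium holding a range of compound concentrations, from 10 mM DMSO stocks with final DMSO at most 0.1%. Exposure lasted 72 h. MTT (5 mg/mL) was added for 4 h at 37 °C, formazan was dissolved in DMSO and A570 was read. IC50 came from dose-response curves as mean ± SD of three independent experiments.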
(In general: Tetrazolium assays rely on reduction of a dye to a coloured formazan, in cell work by metabolically active cells.)

Another assay has as its system MGC-803. Kind of assay: Cytotoxicity against human MGC803 cells after 72 hrs by MTT assay. The settings on record: MGC-803, 72 h. A digest of the protocol:
as §1

The nature of assay [1]: Cytotoxicity against human EC9706 cells after 72 hrs by MTT assay. The conditions noted are these: EC9706, 72 h. A digest of the protocol: as §1
The next assay relates to MCF7. Nature of the assay: Cytotoxicity against human MCF7 cells after 72 hrs by MTT assay. The conditions noted are these: MCF7, 72 h. A digest of the protocol: as §1

pIC50: −log10 of the molar value.

As to `O=C(CCl)Nc1ccc(C(=O)/C=C/c2ccccc2Cl)cc1`, the pIC50 with SMMC-7721 was 4.95; in the assay with MGC-803 it was 5.56; in assay [1] it was 5.16; with MCF7 it was 5.28.
In the same order, the values of `CCOC(=O)c1ccc(NC(=O)CSC(=S)N[C@H]2CCOC2=O)cc1` are 4.19, 4.66, 3.95 and 4.22.
Consider `O=C(CSC(=S)N[C@H]1CCOC1=O)Nc1ccc(C(=O)/C=C/c2cccc(Cl)c2)cc1`, for which the negative-log IC50 (pIC50) in the assay on SMMC-7721 was 4.41; in the assay with MGC-803, 4.81; in assay [1] it was 4.49; in the assay with MCF7 it was 4.93.
In the same order, the values of `CCCCCCCCSC(=S)N[C@H]1CCOC1=O` are 4.19, less than 3.89, less than 3.89 and less than 3.89.
Take `CC(=O)c1ccc(NC(=O)CSC(=S)N[C@H]2CCOC2=O)cc1`: the pIC50 in the assay with SMMC-7721 is less than 3.89; with MGC-803, 4.00; in assay [1] it was less than 3.89; with MCF7 it was less than 3.89.
For the compound `COc1cccc(/C=C/C(=O)c2ccc(NC(=O)CCl)cc2)c1`, the pIC50 with SMMC-7721 is 4.99; in the assay with MGC-803 it was 5.54; in assay [1] it was 5.22; in the assay with MCF7, 5.52.
Turning to `O=C(CSC(=S)N[C@H]1CCOC1=O)Nc1ccccc1Cl`, the pIC50 is 4.30 in the assay with SMMC-7721, 4.50 with MGC-803, less than 3.89 in assay [1] and 4.04 in the assay on MCF7.
`CCCCc1ccc(NC(=O)CSC(=S)N[C@H]2CCOC2=O)cc1`: the pIC50 is 4.56 in the assay with SMMC-7721, 4.69 in the assay on MGC-803, 4.35 in assay [1] and 4.40 in the assay with MCF7.
In the same order, the values of `O=C(CCl)Nc1ccc(C(=O)/C=C/c2cccc(Cl)c2)cc1` are 5.11, 5.70, 5.25 and 5.27.
In the same order, the values of `O=C(CSC(=S)N[C@H]1CCOC1=O)Nc1ccccc1` are less than 3.89, 4.40, less than 3.89 and less than 3.89.
In the same order, the values of `O=C(CSC(=S)N[C@H]1CCOC1=O)Nc1ccc(C(=O)/C=C/c2ccc([N+](=O)[O-])cc2)cc1` are less than 3.89, 4.53, less than 3.89 and 5.57.
In the case of `O=C(CSC(=S)N[C@H]1CCOC1=O)Nc1cccc([N+](=O)[O-])c1`, the pIC50 in the assay on SMMC-7721 was less than 3.89; in the assay on MGC-803, 4.23; in assay [1], less than 3.89; in the assay on MCF7, 5.26.
`O=C(CSC(=S)N[C@H]1CCOC1=O)Nc1ccc(O)cc1`: the pIC50 in the assay on SMMC-7721 was less than 3.89; in the assay with MGC-803, 4.10; in assay [1], less than 3.89; in the assay on MCF7, less than 3.89.
In the case of `O=C(CSC(=S)N[C@H]1CCOC1=O)Nc1cccc(C(F)(F)F)c1`, the pIC50 was less than 3.89 in the assay on SMMC-7721, 4.75 in the assay with MGC-803, 4.10 in assay [1] and 5.50 in the assay on MCF7.
For `CCCCCCCCCCCCCCSC(=S)N[C@H]1CCOC1=O`, the negative-log IC50 (pIC50) was 4.25 in the assay on SMMC-7721, 4.18 in assay [1] and 4.52 in the assay with MCF7.
Regarding `COc1ccc(NC(=O)CSC(=S)N[C@H]2CCOC2=O)cc1`, the negative logarithm of the IC50 (pIC50) in the assay with SMMC-7721 is less than 3.89; with MGC-803 it was 4.21; in assay [1], less than 3.89; with MCF7, less than 3.89.
For `CCCCCCCCCC(=O)CC(=O)N[C@H]1CCOC1=O`, the pIC50 is less than 3.89 in the assay with SMMC-7721, 3.99 in the assay on MGC-803, less than 3.89 in assay [1] and 4.43 with MCF7.
Turning to `O=C(CSC(=S)N[C@H]1CCOC1=O)Nc1ccc(C(=O)/C=C/c2ccc(Br)cc2)cc1`, the pIC50 in the assay on SMMC-7721 was 4.74; in the assay with MGC-803 it was 4.71; in assay [1] it was 4.04; with MCF7, 4.73.
In the case of `O=C(CSC(=S)N[C@H]1CCOC1=O)Nc1ccccc1F`, the results for the pIC50 (in the assay with SMMC-7721; in assay [1]; with MCF7) were less than 3.89, less than 3.89 and 4.54, respectively.
Regarding `O=C(CSC(=S)N[C@H]1CCOC1=O)Nc1cccc(Cl)c1`, the pIC50 in the assay on SMMC-7721 is less than 3.89; in the assay on MGC-803 it was 4.66; in assay [1], 3.97; in the assay with MCF7, 4.33.
As to `CCCCCCSC(=S)N[C@H]1CCOC1=O`, the negative logarithm of the IC50 (pIC50) (in the assay on SMMC-7721; in the assay on MGC-803; in assay [1]; with MCF7) was less than 3.89 in each case.
Consider `O=C(CCl)Nc1ccc(C(=O)/C=C/c2ccccc2)cc1`, for which the pIC50 is 4.90 in the assay on SMMC-7721, 5.16 in the assay on MGC-803, 5.20 in assay [1] and 5.61 in the assay on MCF7.
Regarding `O=C(CSC(=S)N[C@H]1CCOC1=O)Nc1ccc(F)cc1`, the negative logarithm of the IC50 (pIC50) in the assay on SMMC-7721 was less than 3.89; in the assay with MGC-803, 4.42; in assay [1], 4.17; with MCF7, 5.23.
In the same order, the values of `O=C(CCl)Nc1ccc(C(=O)/C=C/c2ccc(Br)cc2)cc1` are 4.87, 5.22, 5.00 and 5.33.
On to `CCSC(=S)N[C@H]1CCOC1=O`, for which the negative-log IC50 (pIC50) (with SMMC-7721; with MGC-803; in assay [1]; in the assay with MCF7) was less than 3.89 each time.
Consider `O=C(CCl)Nc1ccc(C(=O)/C=C/C=C/c2ccccc2)cc1`, for which the pIC50 was 4.43 in the assay with SMMC-7721, 5.22 in the assay on MGC-803, 4.97 in assay [1] and 5.34 in the assay on MCF7.
For the compound `Cc1cccc(NC(=O)CSC(=S)N[C@H]2CCOC2=O)c1C`, the negative logarithm of the IC50 (pIC50) in the assay on SMMC-7721 is 4.38; in assay [1], less than 3.89; in the assay on MCF7 it was less than 3.89.
Turning to `O=C(CSC(=S)N[C@H]1CCOC1=O)Nc1ccc(Br)cc1`, the figures for the negative logarithm of the IC50 (pIC50) (in the assay on SMMC-7721; in assay [1]; in the assay with MCF7) were 4.55, 4.17 and 4.18, respectively.
Regarding `CCCCSC(=S)N[C@H]1CCOC1=O`, the negative-log IC50 (pIC50) (in the assay with SMMC-7721; in the assay with MGC-803; in assay [1]; in the assay with MCF7) was less than 3.89 throughout.
Turning to `CCCCCCCCCCCCSC(=S)N[C@H]1CCOC1=O`, the figures for the negative-log IC50 (pIC50) (in the assay with SMMC-7721; in assay [1]; in the assay with MCF7) were 4.30, 4.23 and 4.21, respectively.
Take `O=c1[nH]cc(F)c(=O)[nH]1` [FLUOROURACIL]: the pIC50 in the assay with SMMC-7721 is 4.69; in the assay on MGC-803, 4.97; in assay [1], 4.80; in the assay on MCF7, 4.91.
In the same order, the values of `O=C(CCl)Nc1ccc(C(=O)/C=C/c2ccc([N+](=O)[O-])cc2)cc1` are 5.04, 5.63, 5.44 and 5.41.
Regarding `O=C(CSC(=S)N[C@H]1CCOC1=O)Nc1ccc(Cl)cc1Cl`, the pIC50 with SMMC-7721 is less than 3.89; with MGC-803, 4.31; in assay [1] it was less than 3.89; in the assay on MCF7 it was 4.53.
On to `O=C(CSC(=S)N[C@H]1CCOC1=O)Nc1ccc(Cl)cc1`, for which the pIC50 in the assay with SMMC-7721 was less than 3.89; in assay [1] it was less than 3.89; in the assay on MCF7, 4.30.
Take `O=C(CSC(=S)N[C@H]1CCOC1=O)Nc1ccc(C(=O)/C=C/c2ccccc2)cc1`: the negative-log IC50 (pIC50) in the assay on SMMC-7721 is less than 3.89; in the assay with MGC-803, 4.61; in assay [1], 4.35; in the assay on MCF7, 4.35.
`O=C(CCl)Nc1ccc(C(=O)/C=C/c2ccc(Cl)cc2)cc1`: the negative logarithm of the IC50 (pIC50) in the assay with SMMC-7721 is 5.09; in the assay with MGC-803, 5.30; in assay [1], 5.08; in the assay with MCF7, 5.39.
In the case of `O=C(CCl)Nc1ccc(C(=O)/C=C/c2ccc(F)c(F)c2)cc1`, the negative-log IC50 (pIC50) is 5.22 in the assay with SMMC-7721, 5.50 with MGC-803, 5.33 in assay [1] and 5.64 with MCF7.
Take `COc1cc(/C=C/C(=O)c2ccc(NC(=O)CCl)cc2)cc(OC)c1OC`: the pIC50 in the assay with SMMC-7721 is 5.52; in the assay with MGC-803, 5.76; in assay [1] it was 5.56; in the assay with MCF7 it was 5.88.
For the compound `CSC(=S)N[C@H]1CCOC1=O`, the pIC50 (in the assay on SMMC-7721; in the assay on MGC-803; in assay [1]; in the assay on MCF7) was less than 3.89 each time.
`Cc1ccc(NC(=O)CSC(=S)N[C@H]2CCOC2=O)cc1`: the pIC50 in the assay on SMMC-7721 is 4.49; in the assay on MGC-803 it was 4.35; in assay [1], 4.03; with MCF7, 4.47.
In the same order, the values of `O=C(CCl)Nc1ccc(C(=O)/C=C/c2ccc(F)cc2)cc1` are 4.82, 5.33, 5.07 and 5.26.
Consider `Cc1cccc(NC(=O)CSC(=S)N[C@H]2CCOC2=O)c1`, for which the pIC50 in the assay with SMMC-7721 was less than 3.89; in the assay with MGC-803, 4.44; in assay [1], less than 3.89; in the assay on MCF7, 4.20.
Consider `O=C(CSC(=S)N[C@H]1CCOC1=O)Nc1ccc(C(=O)/C=C/c2ccc(F)cc2)cc1`, for which the negative logarithm of the IC50 (pIC50) in the assay on SMMC-7721 was less than 3.89; in the assay with MGC-803 it was 4.34; in assay [1], 4.34; in the assay on MCF7, 4.08.
Turning to `Cc1ccc(/C=C/C(=O)c2ccc(NC(=O)CCl)cc2)cc1`, the negative-log IC50 (pIC50) was 4.64 in the assay with SMMC-7721, 5.44 in the assay on MGC-803, 5.15 in assay [1] and 5.04 in the assay on MCF7.
In the same order, the values of `O=C(CSC(=S)N[C@H]1CCOC1=O)Nc1ccc(C(=O)/C=C/c2ccc(Cl)cc2)cc1` are less than 3.89, 5.16, 4.41 and 4.69.
